The source made the active and inactive calls. The calls are words filed in the database; no cut-off is given here.
Key:
Trypanosoma cruzi [1] = experiment: Antitrypanosomal activity against Trypanosoma cruzi Arequipa epimastigote forms incubated for 72 hrs by hemocytometry; format: functional, organism-based
Outline: (§1)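 Epimastigotes grown in MTL medium with 10% inactivated FBS at 28 °C. Compounds were dissolved in DMSO (0.01% v/v) and added at 0.1–100 µM for 72 h. Parasites were counted in a Neubauer chamber. IC50 (50% growth inhibition) was derived by linear regression of Kc values. Values are averages of four determinations.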

Trypanosoma cruzi [2] = experiment: Antitrypanosomal activity against Trypanosoma cruzi Arequipa amastigote forms infected in African green monkey Vero cells incubated for 72 hrs by Giemsa staining based micrscopy; format: functional, organism-based
Outline: (§2)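 Vero cells (RPMI, 10% inactivated FBS, 37 °C, 5% CO2) were seeded at 1×10^4/well on coverslips and cultured 2 days. They were infected 24 h with metacyclic forms at 10:1. After washing off free parasites, drugs were added at 0.1–100 µM for 72 h. Slides were methanol-fixed and Giemsa-stained; amastigotes were counted in 200 host cells versus untreated. IC50 was calculated.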

Trypanosoma cruzi [3] = experiment: Antitrypanosomal activity against Trypanosoma cruzi Arequipa trypomastigote froms infected in mouse blood incubated for 24 hrs by Neubauer chamber based assay; format: functional, organism-based
Outline: (§3)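 Mouse blood taken at peak parasitemia (day 7) was diluted with uninfected blood to 4×10^6 trypomastigotes/mL, then 1:2 in RPMI 1640. Drugs from DMSO stocks were added at 1, 10, 25, 50 and 100 µM and incubated 24 h at 4–8 °C. Parasites were counted in a Neubauer chamber in triplicate. IC50 was calculated versus control.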

Trypanosoma cruzi [4] = experiment: Antitrypanosomal activity against Trypanosoma cruzi Tulahuen epimastigote forms incubated for 72 hrs by hemocytometry; format: functional, organism-based; outline: as §1
Trypanosoma cruzi [5] = experiment: Antitrypanosomal activity against Trypanosoma cruzi Tulahuen amastigote forms infected in African green monkey Vero cells incubated for 72 hrs by Giemsa staining based micrscopy; format: functional, organism-based; outline: as §2
Trypanosoma cruzi [6] = experiment: Antitrypanosomal activity against Trypanosoma cruzi Tulahuen trypomastigote froms infected in mouse blood incubated for 24 hrs by Neubauer chamber based assay; format: functional, organism-based; outline: as §3
Trypanosoma cruzi [7] = experiment: Antitrypanosomal activity against Trypanosoma cruzi SN3 epimastigote forms incubated for 72 hrs by hemocytometry; format: functional, organism-based; details: SN3, 72 h; outline: as §1
Trypanosoma cruzi [8] = experiment: Antitrypanosomal activity against Trypanosoma cruzi SN3 amastigote forms infected in African green monkey Vero cells incubated for 72 hrs by Giemsa staining based micrscopy; format: functional, organism-based; outline: as §2
Trypanosoma cruzi [9] = experiment: Antitrypanosomal activity against Trypanosoma cruzi SN3 trypomastigote froms infected in mouse blood incubated for 24 hrs by Neubauer chamber based assay; format: functional, organism-based; outline: as §3
Vero = experiment: Cytotoxicity in African green monkey Vero cells incubated for 72 hrs; format: cell-based; details: Chlorocebus sabaeus
Trypanosoma cruzi [10] = experiment: Antitrypanosomal activity against Trypanosoma cruzi infected in African green monkey Vero cells assessed as reduction in number of trypomastigotes measured up to 10 days by Giemsa staining based hemocytometry; format: functional; details: time day <=10
Outline: (§4)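 Vero cells infected with metacyclic forms (10:1) were exposed to one concentration per compound immediately after infection for 12 h at 37 °C, 5% CO2. After washing, cultures were kept 10 days with fresh medium every 48 h. Every 48 h, % infected cells and amastigotes per infected cell (200 Giemsa-stained cells) and medium trypomastigotes (Neubauer) were scored. Means of three experiments.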

Trypanosoma cruzi [11] = experiment: Antitrypanosomal activity against Trypanosoma cruzi infected in African green monkey Vero cells assessed as reduction in number of amastigotes per infected cell measured up to 10 days by Giemsa staining based hemocytometry; format: functional; details: time day <=10; outline: as §4
Trypanosoma cruzi [12] = experiment: Antitrypanosomal activity against Trypanosoma cruzi infected in African green monkey Vero cells assessed as reduction in infection rate measured up to 10 days by Giemsa staining based hemocytometry; format: functional; details: time day <=10; outline: as §4
Trypanosoma cruzi [13] = experiment: Antitrypanosomal activity against Trypanosoma cruzi Arequipa trypomastigotes infected in BALB/c mouse assessed as reduction in parasitemia measured during acute phase (days 0 to 40 post infection) at 50 to 100 mg/kg, po dosed on alternating days (7 to 15 days post infection); format: functional, organism-based; details: dose 50-100 mg/kg
Outline: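 Female BALB/c mice (8–10 weeks, 25–30 g; groups of six) were infected i.p. with 5×10^5 Arequipa blood trypomastigotes. Dosing was oral, 50 or 100 mg/kg/day, on 5 alternating days (days 7–15 pi), alongside untreated and reference-drug groups. Parasitemia was counted in 5 µL mandibular-vein blood by Neubauer chamber through day 40 pi. Data are means ± SD of six mice.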

Trypanosoma cruzi [14] = experiment: Antitrypanosomal activity against Trypanosoma cruzi Arequipa trypomastigotes infected in BALB/c mouse assessed as reduction in mouse mortality measured during acute phase (days 0 to 40 post infection) at 50 to 100 mg/kg, po dosed on alternating days (7 to 15 days post infection); format: functional, organism-based; details: dose 50-100 mg/kg
Trypanosoma cruzi [15] = experiment: Antitrypanosomal activity against Trypanosoma cruzi Arequipa trypomastigotes infected in BALB/c mouse assessed as reduction in splenomegaly by measuring weight percent of spleens […] at 100 mg/kg, po dosed on alternating days (7 to 15 days post infection) by PCR analysis (reference value: 1.603%); format: functional

Compound | IC50 (Trypanosoma cruzi [1]) | IC50 (Trypanosoma cruzi [2]) | IC50 (Trypanosoma cruzi [3]) | IC50 (Trypanosoma cruzi [4]) | IC50 (Trypanosoma cruzi [5]) | IC50 (Trypanosoma cruzi [6]) | IC50 (Trypanosoma cruzi [7]) | IC50 (Trypanosoma cruzi [8]) | IC50 (Trypanosoma cruzi [9]) | IC50 (Vero) | inhibition (INH) (Trypanosoma cruzi [10]) | inhibition (INH) (Trypanosoma cruzi [11]) | inhibition (INH) (Trypanosoma cruzi [12]) | Activity (Trypanosoma cruzi [13]) | Activity (Trypanosoma cruzi [14]) | Spleen weight percent (Trypanosoma cruzi [15])
O=C(CCN1CCN(Cc2cccc(F)c2)CC1)c1csc2ccccc12 | 86.7 µM | 22.6 µM | 39.5 µM | 28.9 µM | 20 µM | 27.3 µM | 53.9 µM | 32 µM | 86.3 µM | 70.8 µM | – | – | – | – | – | –
O=C(CCN1CCN(c2ccc(Cl)cc2)CC1)c1ccsc1 | 14.1 µM | 10 µM | 46.9 µM | 28 µM | 7.7 µM | 22.3 µM | 24.1 µM | 16.3 µM | 21.8 µM | 65.8 µM | – | – | – | – | – | –
O=C(CCN1CCN(c2ccc(C(F)(F)F)cc2)CC1)c1ccc2c(c1)OCO2 | 50.6 µM | 27.9 µM | 21.8 µM | 21.8 µM | 17.6 µM | 23.7 µM | 17.8 µM | 13 µM | 14.2 µM | 48.7 µM | – | – | – | – | – | –
O=C(Cn1ccnc1[N+](=O)[O-])NCc1ccccc1 [BENZNIDAZOLE] | – | 23.7 µM | 12.6 µM | – | 21.7 µM | 12.8 µM | – | – | 6.2 µM | – | 20% | 30% | 22% | Active | Active | 0.837%
O=C(CCN1CCN(c2ccc([N+](=O)[O-])cc2)CC1)c1ccc2c(c1)OCO2 | 1.4 µM | 1.2 µM | 0.58 µM | 15.6 µM | 11.6 µM | 0.08 µM | 18.8 µM | 11.4 µM | 50.9 µM | 276 µM | – | – | – | – | – | –
O=C(CCN1CCN(c2ccc(C(F)(F)F)cc2)CC1)c1ccc2ccccc2c1 | 1.23 µM | 2.6 µM | 8.3 µM | 4.2 µM | 20.5 µM | 6.6 µM | 15.3 µM | 8.3 µM | 36.5 µM | 30.1 µM | – | – | – | – | – | –
O=C(CCN1CCN(c2ccc(Cl)cc2)CC1)c1ccc2c(c1)OCO2 | 2.5 µM | 1.7 µM | 46.3 µM | 69.1 µM | 11.2 µM | 29.3 µM | 12.6 µM | 6.2 µM | 16.8 µM | 0.3 µM | – | – | – | – | – | –
O=C(CCN1CCN(c2ccc(C(F)(F)F)cc2)CC1)c1csc2ccccc12 | 21.9 µM | 19.3 µM | 32.3 µM | 48.2 µM | 8.1 µM | 6.6 µM | 40.6 µM | 21.4 µM | 43.2 µM | 237 µM | – | – | – | – | – | –
O=C(CCN1CCN(c2ccc(Cl)cc2)CC1)c1csc2ccc(F)cc12 | 28.5 µM | 13.2 µM | 9.6 µM | 9.6 µM | 14.8 µM | 21.8 µM | 30.1 µM | 17.6 µM | 19.6 µM | 246 µM | – | – | – | – | – | –
O=C(CCN1CCN(Cc2ccccc2)CC1)c1csc2ccccc12 | 29.7 µM | 31.7 µM | 43.3 µM | 30.1 µM | 21.7 µM | 32.3 µM | 42.5 µM | 18.7 µM | 20.8 µM | 130 µM | – | – | – | – | – | –
O=C(CCN1CCN(c2ccc(F)cc2)CC1)c1ccc2c(c1)OCO2 | 97 µM | 22.4 µM | 34.6 µM | 200 µM | 22.3 µM | 56.3 µM | 17.6 µM | 14.8 µM | 63.4 µM | 323 µM | – | – | – | – | – | –
O=C(CCN1CCN(c2ccc([N+](=O)[O-])cc2)CC1)c1ccc2ccccc2c1 | 3.4 µM | 5.4 µM | 3.9 µM | 6.9 µM | 8.6 µM | 6.9 µM | 27.7 µM | 20.3 µM | 26.4 µM | 74.3 µM | – | – | – | – | – | –
COc1cc(Cl)ccc1N1CCN(CCC(=O)c2cc(C)sc2C)CC1 | 2.5 µM | 0.8 µM | 0.7 µM | 4.7 µM | 2 µM | 2.3 µM | 21.2 µM | 24.2 µM | 37.5 µM | 138 µM | – | – | – | – | – | –
O=C(CCN1CCN(c2ccc(F)cc2)CC1)c1ccc2ccccc2c1 | 49 µM | 23.9 µM | 24.6 µM | 27.6 µM | 20.3 µM | 25.5 µM | 24.1 µM | 12.4 µM | 10.7 µM | 103 µM | – | – | – | – | – | –
O=C(CCN1CCN(c2ccc(Cl)cc2)CC1)c1csc2ccccc12 | 30.6 µM | 25.3 µM | 31.4 µM | 42.3 µM | 10.1 µM | 12.8 µM | 23.6 µM | 26.3 µM | 43.2 µM | 157 µM | – | – | – | – | – | –
O=C(CCN1CCN(c2ccc([N+](=O)[O-])cc2)CC1)c1csc2ccc(F)cc12 | 36.6 µM | 19.8 µM | 43.3 µM | 48.1 µM | 8.8 µM | 52.4 µM | 39.4 µM | 16.3 µM | 4.1 µM | 554 µM | – | – | – | – | – | –

Reference: ChEMBL document CHEMBL4680103, “In Vitro and in Vivo Anti-Trypanosoma cruzi Activity of New Arylamine Mannich Base-Type Derivatives” (J Med Chem, 2016)
